Consider two compounds from article PMC6911266 (Nature, 2019).

SMILES strings stand for the structures. Numbering of substitutions follows the chain as printed. Where two headings read alike, the source gives them in different places.

Experiment [1] deals with T1, PfCRT WT (3D7) (Plasmodium falciparum, UniProt Q9N623).
T1 sequence (Q9N623 1-424): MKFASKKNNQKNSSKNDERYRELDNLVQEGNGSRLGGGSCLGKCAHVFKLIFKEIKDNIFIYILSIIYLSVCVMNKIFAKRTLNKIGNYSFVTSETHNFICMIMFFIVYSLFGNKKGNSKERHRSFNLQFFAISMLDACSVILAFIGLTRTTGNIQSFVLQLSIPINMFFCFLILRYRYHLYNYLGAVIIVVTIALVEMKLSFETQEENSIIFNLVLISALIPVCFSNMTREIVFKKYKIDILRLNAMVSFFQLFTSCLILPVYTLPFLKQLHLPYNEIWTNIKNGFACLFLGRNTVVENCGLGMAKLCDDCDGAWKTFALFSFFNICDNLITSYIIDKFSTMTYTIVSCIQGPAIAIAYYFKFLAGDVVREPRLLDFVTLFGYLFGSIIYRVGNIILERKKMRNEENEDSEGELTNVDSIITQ
The experiment in a line: Equilibrium dialysis binding, PfCRT variant in nanodiscs. The conditions noted are these: for Bmax, binding at pH 5.5 / Bmax, binding at pH 7.5: equilibrium dialysis. In outline:
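Saturation binding of [3H]-CQ (1 Ci/mmol) or [3H]-PPQ (2.5 Ci/mmol) by equilibrium dialysis (12,000–14,000 MWCO) with 4.2 pmol PfCRT in POPG/MSP1D1 nanodiscs (BacMam, HEK293S GnTi- cells). Kd came from global non-linear regression, N=3.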

Experiment [2] relates to P. falciparum Dd2^Dd2 parasite line. The experiment in a line: Parasite drug susceptibility assay. It counts as cell-based, Plasmodium falciparum. The conditions noted are these: Plasmodium falciparum, DD2, 72 h. In outline: (§1)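 Asynchronous asexual blood-stage parasites were seeded at 0.3% parasitemia and 1% hematocrit into 2-fold, 10-point test compound dilutions. Incubation was 72 h at 37°C under 5% O2/5% CO2/90% N2. Final parasitemia was read by flow cytometry. IC50 came from nonlinear regression, 4 independent assays in duplicate, with two-tailed Mann-Whitney U tests.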

Experiment [3] deals with P. falciparum 7G8^7G8+F145I parasite line. The experiment in a line: [3H]-drug accumulation assay in cultured parasites. It counts as cell-based, Plasmodium falciparum. The conditions noted are these: 60 min, trophozoites. Put shortly: (§2)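 Sorbitol-synchronized early trophozoites (24–26 h) were magnet-purified and resuspended in bicarbonate-free RPMI 1640 (25 mM HEPES, 10 mM glucose, 0.2 mM hypoxanthine, pH 7.4), counted by hemocytometer. They were mixed with an equal volume of radiolabelled drug (10 nM [3H]-CQ before mixing) for 1 h at 37°C, spun through dibutyl phthalate, then scintillation counted. CAR was internal/external drug, corrected for uninfected erythrocytes, per 10^6 cells at 75 fl; 4–6 assays in duplicate.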

The test system of experiment [4] is P. falciparum WT (3D7) parasite line. The experiment in a line: Parasite drug susceptibility assay. The conditions noted are these: Plasmodium falciparum, 3D7, 72 h. It counts as cell-based, Plasmodium falciparum. Put shortly:
as §1

The target in experiment [5] is T2, PfCRT 7G8 (Plasmodium falciparum, UniProt W7FI62).
T2 sequence (W7FI62 1-424): T1 sequence (Q9N623 1-424) with C72S, K76T, A220S, N326D, I356L
Type of experiment: biochemical. Particulars: for transport activity (in words): proteoliposomes.

For experiment [6], the system named is P. falciparum WT (3D7) parasite line. The experiment in a line: [3H]-drug accumulation assay in cultured parasites. It counts as cell-based, Plasmodium falciparum. Particulars: 60 min, trophozoites. In outline: as §2
Experiment [7] has as its target T3, PfCRT 7G8+F145I (Plasmodium falciparum, UniProt W7FI62, F145I).
T3 sequence (W7FI62 1-424 F145I): T1 sequence (Q9N623 1-424) with C72S, K76T, F145I, A220S, N326D, I356L
The experiment in a line: Transport. The conditions noted are these: for 1-min uptake, transport in proteoliposomes: 100 nM [3H]-drug, inwardly-directed pH gradient; for Vmax, transport in proteoliposomes: initial rates over 3 s, Michaelis-Menten fit; for transport activity (in words): proteoliposomes. It counts as biochemical.

The subject of experiment [8] is P. falciparum 7G8^7G8+C350R parasite line. The experiment in a line: [3H]-drug accumulation assay in cultured parasites. Type of experiment: cell-based, Plasmodium falciparum. The conditions noted are these: 60 min, trophozoites. In outline: as §2
The target of experiment [9] is T4, PfCRT Dd2 (Plasmodium falciparum, UniProt Q9N623, A220S/I356T/K76T/M74I/N326S/N75E/Q271E/R371I).
T4 sequence (Q9N623 1-424 M74I/N75E/K76T/A220S/Q271E/N326S/I356T/R371I): T1 sequence (Q9N623 1-424) with M74I, N75E, K76T, A220S, Q271E, N326S, I356T, R371I
The experiment in a line: Transport. The conditions noted are these: for transport activity (in words): proteoliposomes. Type of experiment: biochemical.

The mark [10] stands for this setting: 100 nM [3H]-drug, 1 min, inwardly-directed pH gradient.
The mark [11] stands for this setting: initial rates over 3 s, Michaelis-Menten fit.

In experiment [1], `CCN(CC)CCCC(C)Nc1ccnc2cc(Cl)ccc12` (stereo not drawn) [CQ, chloroquine] had a Kd of 280 ± 40 nM. In [1], the “Bmax, binding at pH 5.5” value is on record as 0.40 ± 0.02 mol CQ/mol PfCRT. For the same compound, the “Bmax, binding at pH 7.5” value in experiment [1] was 0.42 ± 0.02 mol CQ/mol PfCRT. In addition, the values for the IC50 in experiment [2] and in experiment [4] were 143 ± 21.8 nM and 12.2 ± 0.5 nM, respectively. Also, the “[3H]-CQ CAR (cellular accumulation ratio)” value is on record as 388.4 ± 38.9 in [3] (5 nM [3H]-CQ), 876.7 ± 38.7 in experiment [6] (5 nM [3H]-CQ) and 406.4 ± 22.4 in experiment [8] (5 nM [3H]-CQ). The “1-min uptake, transport in proteoliposomes” value in [5] (setting [10]) was 3.14 ± 0.50 nmol/mg; in [7], 0.24 ± 0.05 nmol/mg; in experiment [9] (setting [10]), 3.33 ± 0.22 nmol/mg. The “catalytic turnover number (kcat)” value in [5] (from Vmax, assuming full activity of reconstituted PfCRT 7G8) was ~ 0.2 s^−1. For the same compound, the “Vmax, transport in proteoliposomes” value in experiment [5] (setting [11]) worked out at 92.2 ± 4.9 nmol/mg/min; in [7], 63.01 ± 3.57 nmol/mg/min; in experiment [9] (setting [11]) it was 91.37 ± 2.79 nmol/mg/min. The “time course of uptake (in words)” value in experiment [5] (pH gradient 5.5–7.5 and membrane potential (valinomycin)) is on record as “maximal within one minute”. The results for the “transport activity (in words)” value in [5], in experiment [7] and in experiment [9] were “robust transport activity”, “reduced uptake” and “robust transport activity”, respectively.
In turn, `Clc1ccc2c(N3CCN(CCCN4CCN(c5ccnc6cc(Cl)ccc56)CC4)CC3)ccnc2c1` [PPQ, piperaquine] had a Kd in experiment [1] of 260 ± 40 nM. Also, the “Bmax, binding at pH 5.5” value in [1] was determined as 0.38 ± 0.02 mol CQ/mol PfCRT. Moreover, the “Bmax, binding at pH 7.5” value in [1] was 0.40 ± 0.02 mol CQ/mol PfCRT. In addition, the IC50 in experiment [2] came out at 18.3 ± 1.9 nM; in experiment [4], 16.2 ± 1.3 nM. Besides, the “[3H]-PPQ CAR (cellular accumulation ratio)” value worked out at 1125.6 ± 59.6 in [3] (20 nM [3H]-PPQ), 2123.8 ± 72.2 in experiment [6] (20 nM [3H]-PPQ) and 1207.4 ± 119.8 in experiment [8] (20 nM [3H]-PPQ). The “transport activity (in words)” value is “Minimal” in experiment [5], “no detectable” in experiment [5] (listed as [^3H]-PPQ), “substantially increased” in [7] and “Minimal” in [9]. Also, the “1-min uptake, transport in proteoliposomes” value in [7] is 1.41 ± 0.12 nmol/mg. For the same compound, the “Vmax, transport in proteoliposomes” value in experiment [7] was 109.30 ± 7.27 nmol/mg/min.
